Insulin prom up: MIN6 insulin promoter up-regulation. MIN6 insulin promoter-GFP reporter, high-content imaging; active compounds read high. z-score at 5 µM. 190,000 tested, 0.3% active. AID 1625;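 active = z-score above 3 at 5 µM with at least 500 cells counted in the well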
Autophagy mod: alters autophagy in cells; MEF GFP-LC3 puncta imaging; test concentration mostly 10 µM; calls only at 10 µM (by protocol); 190,000 tested, 0.98% active;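 active = percentage of spot-positive cells more than 3 SD above its plate mean, without a fluorescence outlier flag or 80% toxicity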;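 also: spot-positive cell cutoff set from DMSO-treated cells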
b-catenin transl: alters nuclear translocation of beta-catenin in HeLa cells; immunofluorescence imaging; nuclear translocation activity, % at 5 µM; 190,000 tested, 0.3% active;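 active = nuclear translocation activity above 50% at 5 µM, with a well cell count of 50 or more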;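 also: per-cell ratio of nuclear to cytoplasmic median beta-catenin stain intensity; plate controls were DMSO negative control for no effect and GSK-3 inhibitor IX positive control for full effect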
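Signal – beta-catenin immunofluorescence imaging with DAPI · Test system – human HeLa cell line · Dosing – 5 µM primary single dose, 0.1% DMSO, 0.02–20 µM confirmation series · Measure – % activation, nuclear-to-cytoplasmic median beta-catenin signal ratio per cell · Incubation – 24 h compound exposure at 37°C, 5% CO2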
MT stabilizer: microtubule stabilization, imaging screen; HeLa tubulin immunostaining HCS, 24 h; share of cells brighter than vehicle mean+2SD; 200,000 tested, 0.83% active; % tubulin-high responders, % at 10 µM;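 active = plate Z-score above 3 for both tubulin-high and condensed-nucleus cell shares, with cell loss under 80%, at 10 µM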;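 also: anti alpha tubulin signal scored within the nucleus-defined area of each cell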
TbHK1 inh: blocks Trypanosoma brucei hexokinase 1 activity; recombinant TbHK1, G6PDH-coupled NADH A340; inhibition, % at 10 µM; 220,000 tested, 0.11% active; AID 1430;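 active = inhibition of 50% or more in the single-dose primary screen; inactive = inhibition below 50%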
Numbers without * were called inactive; i = inactive; ? = inconclusive; nt = no result shown; + = active, no number. Rows were chosen to be rich in hits. Some 1.9% of all compounds tested hit in one or more screens of this group.

SMILES	Insulin prom up	Autophagy mod	b-catenin transl	MT stabilizer	TbHK1 inh
CCOc1ccc(CC(=O)C2=C(N3CCOCC3)CC(C)(C)CC2=O)cc1OCC	-0.07	i	1	3	-2
COc1cccc(/C=N/n2c(-c3n[nH]c4c3CCC4)n[nH]c2=S)c1O	nt	i	1	5	-3
COc1ccc(-c2cc(C(F)(F)F)c(C#N)c(SCC(=O)Nc3ccccc3C#N)n2)cc1	0.35	+	-1	6	-1
Cc1cccc(NC(=S)NNC(=O)c2ccccc2OC(F)F)c1	-0.17	i	2	3	-3
Cc1cc(/C=C2\Sc3ccccc3N2C)cc(C)[n+]1CC1CCCO1 (configuration not stated)	?	+	-4	4	4
O=C(Nc1ncc([N+](=O)[O-])s1)c1cccc([N+](=O)[O-])c1	-0.89	nt	-1	nt	-3
CCOc1cc(OCC)cc(C(=O)Nc2cccc(C(C)=O)c2)c1	0.02	i	-1	6	1
O=c1c(Cl)c(Cl)cnn1Cc1nnc(-c2ccc(Cl)cc2)o1	?	i	2	40	5
COc1ccc2nc3oc(C(=O)N4CCN(c5cccc(C(F)(F)F)c5)CC4)cc3cc2c1	-0.16	i	19	13*	-12
CCc1nnc(NC(=O)/C=C/c2ccco2)s1	-0.04	i	-3	4	-62
S=C(NCCN1CCOCC1)N/N=C/c1c2ccccc2cc2ccccc12	-0.26	+	-1	1	-10
COCC(=O)Nc1nc(-c2ccc([N+](=O)[O-])cc2)cs1	-0.18	i	-2	1	-12
CCOC(=O)c1ccc(Oc2c(C)oc3cc(OS(C)(=O)=O)ccc3c2=O)cc1	nt	i	1	5	0
CCCC(=O)NC(Nc1cccc(C(F)(F)F)c1)C(Cl)(Cl)Cl (configuration not stated)	nt	i	nt	2	-2
Cc1ccc(-n2nc(C)c3onc(C)c3c2=O)cc1	nt	nt	-4	nt	3
COCCCN(C(C)=O)c1nc(-c2ccc(OC)cc2)cs1	1.6	i	0	23*	-6
CCOCCCNc1nc2c(C)cccn2c(=O)c1/C=C1\SC(=S)N(CC(C)C)C1=O	nt	+	1	2	-8
O=C1NC(CCc2ccccc2)C(=O)N1CCOc1cccc(Br)c1 (configuration not stated)	nt	i	4	5	-4
O=C(NC1CCCCC1)C(c1cccnc1)N(C(=O)CCl)c1cccc(Cl)c1 (configuration not stated)	-1.2	i	25	14*	0
COC(=O)c1sc2ccccc2c1-n1cccc1C(=O)C(=O)Nc1ccccc1	nt	i	nt	6	-6
O=[N+]([O-])c1ccc(Sc2nc3ccccc3o2)c([N+](=O)[O-])c1	1.3	i	nt	1	1
CSc1cccc(NC(=S)N(Cc2ccccc2)Cc2cccnc2)c1	-0.48	i	-1	1	4
COc1ccc(-c2csc(N(CCCN(C)C)C(=O)c3cccs3)n2)cc1	-4.2	i	-1	4	-28
Cc1c(C#N)c(NC(=O)CCl)n(Cc2cccs2)c1C	-1.3	i	4	40*	0
Cc1nc(SC2CC(=O)N(c3ccccc3)C2=O)n[nH]1 (configuration not stated)	0.18	+	0	3	1
SMILES	Insulin prom up	Autophagy mod	b-catenin transl	MT stabilizer	TbHK1 inh
OCCN1CCN(c2cc(-c3ccccc3)c3ccccc3n2)CC1	0.52	i	nt	4	-1
COc1cc(C(=O)NCCN2C(=O)S/C(=C\c3ccc(F)cc3)C2=O)ccc1OCC(=O)N1CCOCC1	-0.27	nt	-1	nt	-57
CCCCCCOc1ccc(/C=c2\s/c(=C(/C#N)C(=O)NCc3ccco3)n(-c3ccccc3)c2=O)cc1	-0.32	+	-1	1	5
C=CCNc1sc(C(=O)c2ccc(Br)s2)c(N)c1C#N	nt	+	-17	2	-20
CN(C)c1ccc(/C=N/OC(=O)Nc2ccccc2Cl)cc1	-0.61	i	0	31*	-12
C=CCn1c(SCC(=O)OCC)nc(C(F)(F)F)cc1=O	-0.04	i	2	6	0
CNS(=O)(=O)c1ccc2nc(NC(=O)/C=C/c3ccco3)sc2c1	-1.4	i	1	4	-13
CCOC(=O)C1C(=O)OC(C)(C)C1C(CC)C(=O)c1c(C)cc(C)cc1C (configuration not stated)	-0.01	nt	-1	nt	-10
Cc1ccc(NC(=O)CSc2nnc(-c3cccs3)o2)cc1S(=O)(=O)N(C)C	0.79	i	0	3	-1
COc1ccccc1NC(=O)c1ccc(-c2ccc(Br)cc2)o1	1.3	i	2	39*	-14
COC(=O)c1cn(NC(=O)C2CCCO2)c(=O)c2ccccc12 (configuration not stated)	0.46	+	4	2	-6
COc1cc(C2C(C#N)=C(N)Oc3cc4c(cc32)OCO4)cc(OC)c1OC (configuration not stated)	nt	i	51*	9	-4
Cc1cccc(N=C2NC(=O)/C(=C/c3cccn3C)S2)c1	0.66	nt	-3	nt	-14
N#Cc1ccc(-c2cccs2)nc1SCc1cccnc1	0.27	nt	135*	nt	-8
COC(=O)[C@@H]1C[C@@]2(O)[C@H](O)[C@H](O)[C@H](O)C[C@H]2N1C/C=C/c1ccccc1	0.09	nt	-2	nt	-10
C/C(=N\NC(=O)CC1N=C(Cc2ccccc2)NNC1=O)c1ccc(Cl)cc1Cl (configuration not stated)	0.74	i	1	22*	-2
CCN(CC)S(=O)(=O)c1ccc(OCC(=O)NC2CCS(=O)(=O)C2)c([N+](=O)[O-])c1 (configuration not stated)	0.22	i	5	3	0
COc1ccccc1Nc1nc(-c2c(C)nc3ncccn23)cs1	nt	i	4	15*	-11
CCCc1nnc(NC(=O)c2cn(CC)c3cc(N4CCN(C)CC4)c(F)cc3c2=O)s1	nt	nt	0	nt	-24
N#CC1=C(N)Oc2cc3ccccc3cc2C1c1cccs1 (configuration not stated)	0.13	i	-1	9	0
COc1ccc(C2c3[nH]c4ccccc4c3CCN2Cc2cccn2-c2ncccn2)cc1C (configuration not stated)	nt	+	-2	2	8
Nc1c(C(=O)NCc2ccc(F)cc2)c2nc3ccccc3nc2n1CCCN1CCOCC1	nt	i	nt	2	-20
O=C(COC(=O)c1ccc(NS(=O)(=O)c2cccs2)cc1)NCc1ccco1	-0.12	nt	111*	nt	1
CCOc1ccc(C2CC(=O)N(Nc3ccc([N+](=O)[O-])cc3[N+](=O)[O-])C2=O)cc1 (configuration not stated)	0.15	nt	5	nt	-5
CCOc1ccc(N=C2NC(=O)S/C2=C\c2ccc(OC)cc2)cc1	nt	+	1	1	-27
SMILES	Insulin prom up	Autophagy mod	b-catenin transl	MT stabilizer	TbHK1 inh
CCc1cc(-c2n[nH]c(C)c2-c2nc3ccccc3n2C)c(O)cc1O	0.22	i	21	14*	-2
CC1(C)CC(=O)C2=C(C1)N=c1s/c(=C/c3ccc(F)c(F)c3)c(=O)n1C2c1ccc(F)cc1 (configuration not stated)	-0.84	+	2	5	-5
CCCC(=O)N1c2ccccc2C(=C2SC(C(=O)OC)=C(C(=O)OC)S2)C(=S)C1(C)C	?	i	-1	42*	3
COc1ccc(CCNc2cc(N3CCN(C(=O)c4ccc(C)cc4)CC3)ccc2[N+](=O)[O-])cc1OC	-1.9	i	-2	3	-7
Cc1ccc(-n2c(O)c(/C=C3/C(c4ccccc4)=Nc4ccccc43)c(=O)[nH]c2=O)cc1	0.94	i	0	18*	1
Cc1cc(C)cc(N(CC(=O)NC2CCC(C)CC2)S(=O)(=O)c2c(C)[nH]c(=O)[nH]c2=O)c1 (configuration not stated)	-0.52	nt	0	nt	-5

Compound activity as filed in PubChem BioAssay.
